In test [1] the test system is Cutibacterium acnes. In words: Antibacterial activity against Propionibacterium acnes ATCC 11827 up to 800 ug/ml after 2 days by broth dilution method. It is filed as functional, organism-based. The method in brief: (§1)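 Broth dilution in 0.8% nutrient broth, 0.5% yeast extract and 0.1% glucose. Compound in DMF, diluted twofold, 1% DMF final, highest 800 µg/ml. Inoculum was a 2-day-old culture, reactivated at 30° with shaking (B. subtilis), at 30° stationary (Br. ammoniagenes) or at 37° stationary (others). Stationary incubation 2 days; growth by OD at 660 nm; MIC = lowest concentration with no growth.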
Background: Dilution methods test growth across graded concentrations, often in twofold steps.

The subject of test [2] is Corynebacterium ammoniagenes. In words: Antibacterial activity against Brevibacterium ammoniagenes ATCC 6872 up to 800 ug/ml after 2 days by broth dilution method. It is filed as functional, organism-based. An outline of the steps: as §1
Test [3] concerns Staphylococcus aureus. Briefly: Antibacterial activity against Staphylococcus aureus ATCC 12598 up to 800 ug/ml after 2 days by broth dilution method. It counts as functional, organism-based. An outline of the steps: as §1
Test [4] deals with Bacillus subtilis. Briefly: Antibacterial activity against Bacillus subtilis ATCC 9372 up to 800 ug/ml after 2 days by broth dilution method. It counts as functional, organism-based. An outline of the steps: as §1
The test system of test [5] is Streptococcus mutans. In words: Antibacterial activity against Streptococcus mutans ATCC 25175 up to 800 ug/ml after 2 days by broth dilution method. It is filed as functional, organism-based. The method in brief:
(§2)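 Twofold broth dilution in 3.7% brain heart infusion broth. Sample dissolved in DMF, 1% DMF final, top concentration 800 µg/ml. Inoculated with 2-day-old culture reactivated in stationary culture at 37°. Stationary incubation for 2 days, turbidity read at 660 nm; MIC taken as lowest concentration showing no growth.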

In test [6] the test system is Cutibacterium acnes. Briefly: Antibacterial activity against Propionibacterium acnes ATCC 11827 after 2 days by broth dilution method. It counts as functional. The note with it: ATCC 11827, 48 h. An outline of the steps: as §1
In test [7] the test system is Streptococcus mutans. In words: Antibacterial activity against Streptococcus mutans ATCC 25175 after 2 days by broth dilution method in presence of 0.5 MIC of crinitol. As to conditions: ATCC 25175, 48 h. It counts as functional.
Test [8] relates to Streptococcus mutans. Briefly: Antibacterial activity against Streptococcus mutans ATCC 25175 after 2 days by broth dilution method. It counts as functional. As to conditions: ATCC 25175, 48 h. The method in brief:
as §2

For test [9], the system named is Bacillus subtilis. In words: Antibacterial activity against Bacillus subtilis ATCC 9372 after 2 days by broth dilution method. It is filed as functional. The note with it: ATCC 9372, 48 h. An outline of the steps: as §1
Test [10] relates to Streptococcus mutans. Briefly: Ratio of MIC for Streptococcus mutans ATCC 25175 to MIC for Streptococcus mutans ATCC 25175 in presence of 0.5 MIC of crinitol. It counts as functional.
For test [11], the system named is Corynebacterium ammoniagenes. Briefly: Antibacterial activity against Brevibacterium ammoniagenes ATCC 6872 after 2 days by broth dilution method. It is filed as functional. As to conditions: ATCC 6872, 48 h. An outline of the steps:
as §1

Test [12] relates to Corynebacterium ammoniagenes. In words: Antibacterial activity against Brevibacterium ammoniagenes ATCC 6872 after 2 days by broth dilution method in presence of 0.5 MIC of crinitol. As to conditions: ATCC 6872, 48 h. It is filed as functional.
Test [13] concerns Bacillus subtilis. In words: Antibacterial activity against Bacillus subtilis ATCC 9372 after 2 days by broth dilution method in presence of 0.5 MIC of crinitol. It is filed as functional. As to conditions: ATCC 9372, 48 h.
Test [14] concerns Staphylococcus aureus. In words: Antibacterial activity against Staphylococcus aureus ATCC 12598 after 2 days by broth dilution method. It counts as functional. The note with it: ATCC 12598, 48 h. An outline of the steps: as §1
For test [15], the system named is Cutibacterium acnes. In words: Antibacterial activity against Propionibacterium acnes ATCC 11827 after 2 days by broth dilution method in presence of 0.5 MIC of crinitol. It counts as functional. As to conditions: ATCC 11827, 48 h.
Test [16] deals with Corynebacterium ammoniagenes. In words: Antibacterial activity against Brevibacterium ammoniagenes ATCC 6872 after 2 days by broth dilution method in presence of 0.5 MIC of butylated hydroxytoluene. It is filed as functional. The note with it: ATCC 6872, 48 h. An outline of the steps:
(§3)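 Checkerboard: twofold dilutions of crinitol crossed with twofold dilutions of the antioxidant (BHA or BHT). Medium was nutrient broth/yeast extract/glucose, or 3.7% brain heart infusion for S. mutans. DMF at 1% final, 2-day-old inoculum, stationary culture 2 days. Growth by OD 660 nm; MIC = lowest concentration without growth.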

In test [17] the test system is Streptococcus mutans. In words: Antibacterial activity against Streptococcus mutans ATCC 25175 after 2 days by broth dilution method in presence of 0.5 MIC of butylated hydroxyanisole. It counts as functional. The note with it: ATCC 25175, 48 h. The method in brief: as §3
For test [18], the system named is Bacillus subtilis. Briefly: Antibacterial activity against Bacillus subtilis ATCC 9372 after 2 days by broth dilution method in presence of 0.5 MIC of butylated hydroxyanisole. It counts as functional. The note with it: ATCC 9372, 48 h. An outline of the steps: as §3
Test [19] deals with Bacillus subtilis. In words: Ratio of MIC for Bacillus subtilis ATCC 9372 to MIC for Bacillus subtilis ATCC 9372 in presence of 0.5 MIC of butylated hydroxyanisole. It counts as functional.
In test [20] the test system is Cutibacterium acnes. Briefly: Ratio of MIC for Propionibacterium acnes ATCC 11827 to MIC for Propionibacterium acnes ATCC 11827 in presence of 0.5 MIC of butylated hydroxytoluene. It counts as functional.
The subject of test [21] is Bacillus subtilis. In words: Antibacterial activity against Bacillus subtilis ATCC 9372 after 2 days by broth dilution method in presence of 0.5 MIC of butylated hydroxytoluene. It is filed as functional. As to conditions: ATCC 9372, 48 h. An outline of the steps: as §3
Test [22] has as its system Streptococcus mutans. In words: Ratio of MIC for Streptococcus mutans ATCC 25175 to MIC for Streptococcus mutans ATCC 25175 in presence of 0.5 MIC of butylated hydroxytoluene. It counts as functional.
For test [23], the system named is Cutibacterium acnes. Briefly: Antibacterial activity against Propionibacterium acnes ATCC 11827 after 2 days by broth dilution method in presence of 0.5 MIC of butylated hydroxyanisole. It is filed as functional. The note with it: ATCC 11827, 48 h. An outline of the steps:
as §3

For test [24], the system named is Streptococcus mutans. In words: Antibacterial activity against Streptococcus mutans ATCC 25175 after 2 days by broth dilution method in presence of 0.5 MIC of butylated hydroxytoluene. It counts as functional. The note with it: ATCC 25175, 48 h. An outline of the steps: as §3
Test [25] relates to Cutibacterium acnes. In words: Ratio of MIC for Propionibacterium acnes ATCC 11827 to MIC for Propionibacterium acnes ATCC 11827 in presence of 0.5 MIC of butylated hydroxyanisole. It counts as functional.
Test [26] deals with Corynebacterium ammoniagenes. Briefly: Ratio of MIC for Brevibacterium ammoniagenes ATCC 6872 to MIC for Brevibacterium ammoniagenes ATCC 6872 in presence of 0.5 MIC of butylated hydroxytoluene. It is filed as functional.
In test [27] the test system is Corynebacterium ammoniagenes. In words: Antibacterial activity against Brevibacterium ammoniagenes ATCC 6872 after 2 days by broth dilution method in presence of 0.5 MIC of butylated hydroxyanisole. It is filed as functional. The note with it: ATCC 6872, 48 h. The method in brief: as §3
The test system of test [28] is Cutibacterium acnes. Briefly: Antibacterial activity against Propionibacterium acnes ATCC 11827 after 2 days by broth dilution method in presence of 0.5 MIC of butylated hydroxytoluene. It counts as functional. As to conditions: ATCC 11827, 48 h. An outline of the steps:
as §3

Test [29] deals with Staphylococcus aureus. In words: Antibacterial activity against Staphylococcus aureus ATCC 12598 after 2 days by broth dilution method in presence of 0.5 MIC of butylated hydroxytoluene. The note with it: ATCC 12598, 48 h. It counts as functional. An outline of the steps:
as §3

Test [30] relates to Staphylococcus aureus. Briefly: Antibacterial activity against Staphylococcus aureus ATCC 12598 after 2 days by broth dilution method in presence of 0.5 MIC of butylated hydroxyanisole. As to conditions: ATCC 12598, 48 h. It is filed as functional. An outline of the steps:
as §3

Test [31] has as its system Bacillus subtilis. Briefly: Ratio of MIC for Bacillus subtilis ATCC 9372 to MIC for Bacillus subtilis ATCC 9372 in presence of 0.5 MIC of butylated hydroxytoluene. It counts as functional.
The test system of test [32] is Corynebacterium ammoniagenes. Briefly: Ratio of MIC for Brevibacterium ammoniagenes ATCC 6872 to MIC for Brevibacterium ammoniagenes ATCC 6872 in presence of 0.5 MIC of butylated hydroxyanisole. It is filed as functional.
In test [33] the test system is Staphylococcus aureus. In words: Antibacterial activity against Staphylococcus aureus ATCC 12598 after 2 days by broth dilution method in presence of 0.5 MIC of crinitol. It counts as functional. As to conditions: ATCC 12598, 48 h.

In brackets after ≈: the same amount, converted by molar mass. Activity calls are given as the source filed them. No cut-off for these calls is given here.

As to `CC(=O)O[C@@H](/C=C(\C)CCC=C(C)C)C/C(C)=C/CC/C(C)=C/CO`, the outcome in [1], in [2], in [3], in test [4] and in [5] was inactive.

Take `CC(=O)OC/C=C(\C)CC/C=C(\C)C[C@H](/C=C(\C)CCC=C(C)C)OC(C)=O`: the result in [1], in test [2], in test [3], in [4] and in test [5] was inactive.

As to `CC(C)=CCC/C(C)=C/CC/C(C)=C/CC/C(C)=C/CO`, the result in [1], in [2], in test [3], in test [4] and in test [5] was inactive.

The MIC is the lowest concentration found to suppress growth. With `Cc1cc(C(C)(C)C)c(O)c(C(C)(C)C)c1` [BUTYLATED HYDROXYTOLUENE], the minimal inhibitory concentration (MIC) was determined as 25 mg/L (≈ 113 µM) in [6]; 1.57 mg/L in test [7]; 25 mg/L (≈ 113 µM) in [8]; 25 mg/L (≈ 113 µM) in test [9]; 25 mg/L (≈ 113 µM) in test [11]; 12.5 mg/L in test [12]. Besides, the MIC in test [13] is 6.25 mg/L; in [14] it was above 800 mg/L; in [15], 6.25 mg/L. For the same molecule, the Ratio in test [10] worked out at 16.

Take `CC(C)=CCC/C(C)=C/C(=O)C/C(C)=C/CC/C(C)=C/CO`: the result in [1], in test [2], in [3], in test [4] and in test [5] was inactive.

Consider `CC(C)=CCC/C(C)=C/[C@H](O)C/C(C)=C/CC/C(C)=C/CO` [CRINITOL], for which the MIC in test [6] was found to be 25 mg/L (≈ 81.6 µM); in test [16], 50 mg/L; in test [17], 12.5 mg/L; in test [8], 50 mg/L (≈ 163 µM); in test [18], 50 mg/L; in test [21] it was 12.5 mg/L. Besides, the MIC in [23] came out at 6.25 mg/L; in test [24] it was 0.78 mg/L; in test [9], 50 mg/L (≈ 163 µM); in test [27] it was 100 mg/L; in [28] it was 6.25 mg/L; in test [29], 400 mg/L. Besides, the MIC in test [30] came to 400 mg/L; in test [11] it was 100 mg/L (≈ 326 µM); in [14], 400 mg/L (≈ 1310 µM). For the same molecule, the Ratio in [19] came out at 1; in test [20] it was 4; in test [22], 64; in test [25] it was 4; in test [26], 2; in [31], 4. Moreover, the Ratio in test [32] was 1.

Consider `COc1ccc(O)c(C(C)(C)C)c1.COc1ccc(O)cc1C(C)(C)C` [BUTYLATED HYDROXYANISOLE], for which the MIC in [6] is 50 mg/L; in [33], 200 mg/L; in test [7], 12.5 mg/L; in test [8], 100 mg/L; in test [9], 100 mg/L; in test [11], 200 mg/L. Besides, the MIC came out at 100 mg/L in [12], 50 mg/L in [13], 200 mg/L in test [14] and 6.25 mg/L in test [15]. Moreover, the Ratio in [10] is reported as 18.

The record behind these values is ChEMBL document CHEMBL1149718, “Antibacterial activity of crinitol and its potentiation” (1992).
